16 compounds from ChEMBL document CHEMBL1135577, “Synthesis and biological evaluation of structurally highly modified analogues of the antimitotic natural product curacin A” (J Med Chem, 2002) can be followed below.

pIC50: −log10 of the molar value.

Experiment [1] has as its system A2780. The experiment can be described thus: Compound was tested for colchicine Binding Inhibition by using human ovarian carcinoma cell line (at 5 uM ). In kind it is functional. Summed up: (§1)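 [3H]colchicine (5 μM) was incubated with 1 μM tubulin and agent (1-250 μM) or DMSO vehicle (5% v/v) at 30 °C for 15 min or 37 °C for 10 min, in 1 M monosodium glutamate, 0.1 M glucose-1-phosphate, 1 mM MgCl2, 1 mM GTP and 0.5 mg/mL BSA. Samples were filtered through DEAE-cellulose and counted by scintillation. Values are means (N = 9 over four concentrations) ± SD.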

A further experiment has as its system MDA-MB-231. Description: Compound was tested for 50% Growth Inhibitory concentration by using MDA-MB-231 cell lines. Conditions: Homo sapiens. The experiment is classed as functional. In a few lines:
(§2)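 Cultured human tumor cells were seeded at 500-2000 cells/well, allowed to attach for 48 h, then exposed continuously for 48 h to DMSO vehicle or agent at five concentrations (e.g., 50-0.08 μM, 10-0.016 μM or 1-0.0016 μM series), each in quadruplicate. A time-zero plate was included. Cell number was read by MTS/phenazine methanesulfonate at A490-A630. Values are means (N = 4 over 10 concentrations) ± SD.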

Experiment [2] has as its system PC-3. The experiment can be described thus: Compound was tested for 50% growth inhibitory concentration by using human prostate carcinoma cell lines (PC -3). In kind it is functional. In a few lines: as §2
Experiment [3] relates to A2780. The experiment can be described thus: Compound was tested for Tubulin polymerization inhibition by using human ovarian carcinoma cell lines. The experiment is classed as functional. In a few lines: (§3)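 Tubulin (10 μM final, 1 mg/mL) was preincubated with agent in DMSO (4% v/v final) and 0.8 M monosodium glutamate for 15 min at 30 °C, then cooled to 0 °C and GTP (0.4 mM final) added. Turbidity at 350 nm was followed for 20 min at 30 °C. […] Values are averages of two determinations.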

Experiment [4] has as its system 2008. Description: Compound was tested for 50% growth inhibitory concentration by using human ovarian carcinoma cell lines (2008). In kind it is functional. In a few lines:
as §2

Experiment [5] concerns A2780. Description: Tested for colchicine binding inhibition, using human ovarian cancer cell lines (at 5 uM ). In kind it is functional. Summed up: as §1
The next experiment deals with Tubulin (Bos taurus). Description: Inhibition of tubulin polymerization of purified bovine brain tubulin.
For another experiment, the system named is MCF7. Description: Tested for 50% growth inhibitory concentration by using MCF-7 cell lines. In kind it is functional. The settings on record: Homo sapiens. In a few lines:
as §2

Experiment [6] concerns PC-3. Description: 50% Growth inhibitory concentration by using PC -3 human prostate carcinoma cell lines (48h continuous exposure). In kind it is functional. Conditions: PC-3, 48 h. In a few lines:
as §2

Experiment [7] concerns 2008. The experiment can be described thus: 50% Growth inhibitory concentration( GI 50 ) by using 2008 human ovarian carcinoma cell lines. The experiment is classed as functional. In a few lines:
as §2

For experiment [8], the system named is A2780. Description: Compound was tested for Tubulin polymerization inhibition by using human ovarian cancer cell lines. In kind it is functional. In a few lines:
as §3

As usually defined, the inhibition is how much of the control response was suppressed. A high value points to strong suppression. Broadly, the GI50 is the concentration that inhibits growth by half. What is called pIC50 is the IC50 on a negative log10 scale, so that one unit is a factor of ten.

Turning to `C=CC[C@@H](CC[C@@]1(C)C[C@@H]1[C@H]1C[C@@H]1CC/C=C\[C@@H]1CSC([C@@H]2C[C@@H]2C)=N1)OC`, in the experiment on A2780 [1], the inhibition at 5 µM was less than 10%. The concentration for 50% growth inhibition (GI50) in the experiment with MDA-MB-231, in the experiment with PC-3 [2] and with 2008 [4] was greater than 50000 nM each time. The compound further returned a TPI in the experiment on A2780 [3] of 0%.
In turn, `C=CC[C@@H](CC/C(C)=C\C=C\CC/C=C\[C@@H]1CSC([C@@H]2C[C@@H]2C)=N1)OC` [CURACIN C] registered an inhibition at 5 µM in the experiment on A2780 [5] of 10%. Besides, at Tubulin (Bos taurus), the pIC50 is 5.64. For the same compound, the GI50 in the experiment with MCF7 came to 3600 nM.
On to `COc1cc(CCCCCCCC(C)CCC(O)c2cccs2)cc(OC)c1OC` (stereo not given), for which the GI50 in the experiment on PC-3 [6] came out at 21000 nM; with 2008 [7], 26000 nM. Further, the inhibition at 5 µM in the experiment with A2780 [5] was less than 10%. In addition, the TPI in the experiment on A2780 [8] turned out to be 15%.
`CCC[C@@H](CC/C(C)=C/C=C/CC/C=C\[C@@H]1CSC([C@@H]2C[C@@H]2C)=N1)OC` displayed an inhibition at 5 µM in the experiment on A2780 [5] of 85%. On Tubulin (Bos taurus), this compound gave a pIC50 of 5.92. In the experiment on MCF7, this compound showed a GI50 of 50 nM.
For `C=CCCC1=N[C@H](/C=C\CC/C=C/C=C(\C)CC[C@H](CC=C)OC)CS1`, the inhibition at 5 µM in the experiment with A2780 [5] was determined as 83%. In addition, at Tubulin (Bos taurus), the pIC50 was 6.04. Further, in the experiment on MCF7, it took 300 nM to inhibit growth by half (GI50).
In the experiment on A2780 [5], `C=CC[C@@H](CC/C(C)=C/C=C/CC/C=C\[C@H]1CSC([C@@H]2C[C@@H]2C)=N1)OC` had an inhibition at 5 µM of 3%. This compound also had a pIC50 on Tubulin (Bos taurus) of 5.26. Further, the GI50 with MCF7 is greater than 1000 nM.
For the compound `CCC[C@@H](CC/C(C)=C/C=C/CCCCC1CSC([C@@H]2C[C@@H]2C)=N1)OC` (stereo not given in full), in the experiment with A2780 [5], 5 µM produced 1% inhibition. This compound had a pIC50 against Tubulin (Bos taurus) of 5.34. Also, it took 3300 nM to inhibit growth in the experiment with MCF7 by half (GI50).
Turning to `C=CC[C@@H](CC/C(C)=C/C=C/CC/C=C\[C@H](CSC)NC(C)=O)OC`, the inhibition at 5 µM in the experiment on A2780 [5] stood at 12%. On Tubulin (Bos taurus), the pIC50 is 5.48. Growth in the experiment with MCF7 was halved (GI50) at 5200 nM.
For the compound `C=CC[C@@H](CC/C(C)=C/C=C/CC/C=C\[C@@H]1CSC([C@H]2C[C@@H]2C)=N1)OC`, the inhibition at 5 µM with A2780 [5] is 88%. The compound further had a negative logarithm of the IC50 (pIC50) against Tubulin (Bos taurus) of 6.11. This compound also yielded a concentration for 50% growth inhibition (GI50) with MCF7 of 990 nM.
As to `C=CC[C@@H](CC/C(C)=C/C=C/CC/C=C\c1coc(C(C)(C)C)n1)OC`, the GI50 in the experiment on PC-3 [6] and in the experiment on 2008 [7] was greater than 50000 nM in each case. The compound also displayed an inhibition at 5 µM with A2780 [5] of less than 10%. The compound further registered a TPI in the experiment with A2780 [8] of 51%.
`CCCCCCCc1cccc(CC/C=C\[C@@H]2CSC([C@@H]3C[C@@H]3C)=N2)c1` showed a pIC50 against Tubulin (Bos taurus) of less than 4.30.
With `C=CC[C@@H](CC/C=C/C=C/CC/C=C\[C@@H]1CSC([C@@H]2C[C@@H]2C)=N1)OC`, the inhibition at 5 µM in the experiment on A2780 [5] was 53%. The compound further returned a GI50 in the experiment with MCF7 of 340 nM.
On to `C=CC[C@@H](CC/C(C)=C/C=C/CC/C=C\[C@@H]1CSC(C(C)(C)C)=N1)OC`, for which the figures for the GI50 in the experiment with PC-3 [6] and in the experiment on 2008 [7] were 130 nM and 220 nM, respectively. In addition, the inhibition at 5 µM in the experiment with A2780 [5] was 35%. Further, the TPI with A2780 [8] is 100%.
Compound `C=CC[C@@H](CC/C(C)=C/C=C/CC/C=C\[C@@H]1CSC([C@@H]2C[C@@H]2C)=N1)OC(=O)c1ccccc1` had an inhibition at 5 µM with A2780 [5] of 5%. The pIC50 against Tubulin (Bos taurus) was less than 4.10. Moreover, the GI50 with MCF7 was greater than 10000 nM.
In the experiment on A2780 [5], `C=CC[C@@H](CC/C(C)=C/C=C/CC/C=C\[C@H](CSC(=O)[C@@H]1C[C@@H]1C)NC(C)=O)OC` displayed an inhibition at 5 µM of 9%. At Tubulin (Bos taurus), this compound showed a pIC50 of 5.82. The GI50 in the experiment with MCF7 was determined as 4200 nM.
The compound `C=CC[C@@H](CC/C(C)=C/C=C/CC/C=C\[C@@H]1CSC([C@H]2C[C@H]2C)=N1)OC` yielded an inhibition at 5 µM in the experiment with A2780 [5] of 48%. Moreover, the pIC50 against Tubulin (Bos taurus) is 5.68. The GI50 with MCF7 came to 360 nM.
